Activity calls are given as the source filed them. The calls are words filed in the database; no cut-off is given here. Where a SMILES comes first, the peptide text is derived from it.
Columns and labels:
[1] = Inhibition of human 20S proteasome chymotrypsin-like activity using Suc-Leu-Leu-Val-Tyr-AMC fluorogenic substrate by fluorimetry
Method in brief: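 IC50 values are the averages of three independent experiments.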

[2] = organism: Homo sapiens; assay: Ratio of lactacystin IC50 to compound IC50 for human 20S proteasome
[3] = organism: Homo sapiens; assay: Ratio of LLM-F IC50 to compound IC50 for human 20S proteasome
[4] = Inhibition of human 20S proteasome trypsin-like activity using Bz-VGR-AMC fluorogenic substrate by fluorimetry
[5] = organism: Homo sapiens; assay: Inhibition of human 20S proteasome caspase-like activity using (Z)-LLE-bNA fluorogenic substrate by fluorimetry
[6] = tested on: Human immunodeficiency virus 1; assay: Antiviral activity against drug-resistant HIV1 isolate; format: functional, organism-based
[7] = tested on: Human immunodeficiency virus 1; assay: Antiviral activity against HIV1; format: functional, organism-based
[8] = organism: Homo sapiens; assay: Ratio of bevirimat IC50 to compound IC50 for human 20S proteasome

Row | SMILES | IC50 [1] [µM] | further results
1 | C=C(C)[C@@H]1CC[C@]2(C(=O)O)CC[C@]3(C)[C@H](CC[C@H]4C3(C)CC[C@H]3C(C)(C)[C@@H](OC(=O)c5cccc(Br)c5)CC[C@@]34C)[C@@H]12 (single isomer, unassigned) | 7.05 | –
2 | C=C(COCCc1ccc(F)cc1)[C@@H]1CC[C@]2(C(=O)N[C@@H](CC(C)C)C(=O)O)CC[C@]3(C)[C@H](CC[C@H]4C3(C)CC[C@H]3C(C)(C)[C@@H](O)CC[C@@]34C)[C@@H]12 (single isomer, unassigned) | 2.4 | –
3 | C=C(COCCc1ccc(Cl)cc1)[C@@H]1CC[C@]2(C(=O)N[C@@H](CC(C)C)C(=O)O)CC[C@]3(C)[C@H](CC[C@H]4C3(C)CC[C@H]3C(C)(C)[C@@H](O)CC[C@@]34C)[C@@H]12 (single isomer, unassigned) | 1.8 | Ratio IC50 [2]: 3; Ratio IC50 [3]: 3
4 | C=C(COCCc1ccc(Br)cc1)[C@@H]1CC[C@]2(C(=O)N[C@@H](CC(C)C)C(=O)O)CC[C@]3(C)[C@H](CC[C@H]4C3(C)CC[C@H]3C(C)(C)[C@@H](O)CC[C@@]34C)[C@@H]12 (single isomer, unassigned) | 1.56 | Ratio IC50 [2]: 3; Ratio IC50 [3]: 3
5 | C=C(C)[C@@H]1CC[C@]2(C(=O)O)CC[C@]3(C)[C@H](CC[C@H]4C3(C)CC[C@H]3C(C)(C)[C@@H](OC(=O)c5ccc(OC)c(OC)c5)CC[C@@]34C)[C@@H]12 (single isomer, unassigned) | > 40 | –
6 | C=C(COCCN1CCOCC1)[C@@H]1CC[C@]2(C(=O)N[C@@H](CC(C)C)C(=O)O)CC[C@]3(C)[C@H](CC[C@H]4C3(C)CC[C@H]3C(C)(C)[C@@H](O)CC[C@@]34C)[C@@H]12 (single isomer, unassigned) | 3.13 | –
7 | C=C(C)[C@@H]1CC[C@]2(C(=O)O)CC[C@]3(C)[C@H](CC[C@H]4C3(C)CC[C@H]3C(C)(C)[C@@H](OC(=O)c5cc(OC)c(OC)c(OC)c5)CC[C@@]34C)[C@@H]12 (single isomer, unassigned) | > 40 | –
8 | C=C(COCC)[C@@H]1CC[C@]2(C(=O)N[C@@H](CC(C)C)C(=O)O)CC[C@]3(C)[C@H](CC[C@H]4C3(C)CC[C@H]3C(C)(C)[C@@H](O)CC[C@@]34C)[C@@H]12 (single isomer, unassigned) | 13.2 | –
9 | C=C(C)[C@@H]1CC[C@]2(C(=O)O)CC[C@]3(C)[C@H](CC[C@H]4C3(C)CC[C@H]3C(C)(C)[C@@H](OC(=O)COCC(=O)O)CC[C@@]34C)[C@@H]12 (single isomer, unassigned) | > 40 | –
10 | C=C(C)[C@@H]1CC[C@]2(C(=O)O)CC[C@]3(C)[C@H](CC[C@H]4C3(C)CC[C@H]3C(C)(C)[C@@H](OC(=O)c5cc(OC)c(OC)cc5OC)CC[C@@]34C)[C@@H]12 (single isomer, unassigned) | 10.9 | –
11 | C=C(C)[C@@H]1CC[C@]2(C(=O)O)CC[C@]3(C)[C@H](CC[C@H]4C3(C)CC[C@H]3C(C)(C)[C@@H](OC(=O)c5ccccc5Br)CC[C@@]34C)[C@@H]12 (single isomer, unassigned) | 7.99 | –
12 | CSCC[C@@H](C=O)NC(=O)[C@H](CC(C)C)NC(=O)[C@H](CC(C)C)NC(C)=O (Ac-Leu-Leu-Met-aldehyde) | 5.25 | –
13 | C=C(COCCC)[C@@H]1CC[C@]2(C(=O)N[C@@H](CC(C)C)C(=O)O)CC[C@]3(C)[C@H](CC[C@H]4C3(C)CC[C@H]3C(C)(C)[C@@H](O)CC[C@@]34C)[C@@H]12 (single isomer, unassigned) | 3.67 | –
14 | C=C(C)[C@@H]1CC[C@]2(C(=O)O)CC[C@]3(C)[C@H](CC[C@H]4C3(C)CC[C@H]3C(C)(C)[C@@H](OC(=O)c5ccccc5)CC[C@@]34C)[C@@H]12 (single isomer, unassigned) | 11.1 | –
15 | C=C(CBr)[C@@H]1CC[C@]2(C(=O)N[C@@H](CC(C)C)C(=O)O)CC[C@]3(C)[C@H](CC[C@H]4C3(C)CC[C@H]3C(C)(C)[C@@H](O)CC[C@@]34C)[C@@H]12 (single isomer, unassigned) | 5.85 | –
16 | C=C(C)[C@@H]1CC[C@]2(C(=O)NCCCCCCCC(=O)N[C@@H](CC(C)C)[C@H](O)CC(=O)O)CC[C@]3(C)[C@H](CC[C@H]4C3(C)CC[C@H]3C(C)(C)[C@@H](O)CC[C@@]34C)[C@@H]12 (single isomer, unassigned) | > 40 | –
17 | C=C(C)[C@@H]1CC[C@]2(C(=O)O)CC[C@]3(C)[C@H](CC[C@H]4C3(C)CC[C@H]3C(C)(C)[C@@H](OC(=O)c5ccc(Br)cc5)CC[C@@]34C)[C@@H]12 (single isomer, unassigned) | > 40 | –
18 | C=C(C)[C@@H]1CC[C@]2(C(=O)O)CC[C@]3(C)[C@H](CC[C@H]4C3(C)CC[C@H]3C(C)(C)[C@@H](OC(=O)c5ccc6c(c5)OCO6)CC[C@@]34C)[C@@H]12 (single isomer, unassigned) | > 40 | –
19 | C=C(C)[C@@H]1CC[C@]2(C(=O)O)CC[C@]3(C)[C@H](CC[C@@H]4[C@@]5(C)CC[C@H](OC(=O)CC(C)(C)C(=O)O)C(C)(C)[C@@H]5CC[C@]43C)[C@@H]12 [BEVIRIMAT] | 9.2 | IC50 [4]: 26.3 µM; inhibition [5]: inactive; EC50 [6]: < 0.01 µM; EC50 [7]: < 0.01 µM
20 | C=C(C)[C@@H]1CC[C@]2(C(=O)O)CC[C@]3(C)[C@H](CC[C@H]4C3(C)CC[C@H]3C(C)(C)[C@@H](OC(=O)C5CC=CCC5C(=O)O)CC[C@@]34C)[C@@H]12 (single isomer, unassigned) | 2.96 | –
21 | C=C(COCCc1ccc(OC)cc1)[C@@H]1CC[C@]2(C(=O)N[C@@H](CC(C)C)C(=O)O)CC[C@]3(C)[C@H](CC[C@H]4C3(C)CC[C@H]3C(C)(C)[C@@H](O)CC[C@@]34C)[C@@H]12 (single isomer, unassigned) | 3.34 | –
22 | C=C(COCCc1ccccc1)[C@@H]1CC[C@]2(C(=O)N[C@@H](CC(C)C)C(=O)O)CC[C@]3(C)[C@H](CC[C@H]4C3(C)CC[C@H]3C(C)(C)[C@@H](O)CC[C@@]34C)[C@@H]12 (single isomer, unassigned) | 2.47 | –
23 | C=C(C)[C@@H]1CC[C@]2(C(=O)O)CC[C@]3(C)[C@H](CC[C@H]4C3(C)CC[C@H]3C(C)(C)[C@@H](OC(=O)Cc5cccc(CC(=O)O)c5)CC[C@@]34C)[C@@H]12 (single isomer, unassigned) | 1.42 | Ratio IC50 [2]: 4; Ratio IC50 [8]: 6; Ratio IC50 [3]: 4
24 | C=C(C)[C@@H]1CC[C@]2(C(=O)N[C@@H](CC(C)C)C(=O)O)CC[C@]3(C)[C@H](CC[C@H]4C3(C)CC[C@H]3C(C)(C)[C@@H](O)CC[C@@]34C)[C@@H]12 (single isomer, unassigned) | > 40 | –
